≈ marks a conversion by molar mass, not a printed value. Calls of active or inactive are those of the source. No cut-off for these calls is given here.

Data set [1] has as its target Fibroblast growth factor receptor 1 (Homo sapiens, UniProt P11362). The experiment in a line: Inhibition of FGFR1 (unknown origin) using poly (Glu, Tyr)4:1 as substrate by ELISA.
The target in data set [2] is Platelet-derived growth factor receptor beta (Homo sapiens, UniProt P09619). Nature of the data set: Inhibition of PDGFRbeta (unknown origin) using poly (Glu, Tyr)4:1 as substrate by ELISA. Background: In an ELISA, binding on a coated surface is turned into a signal by an enzyme label.
The target in data set [3] is Vascular endothelial growth factor receptor 2 (Homo sapiens, UniProt P35968). The experiment in a line: Inhibition of KDR (unknown origin) using poly (Glu, Tyr)4:1 as substrate by ELISA.
Data set [4] concerns the target Platelet-derived growth factor receptor alpha (Homo sapiens, UniProt P16234). Nature of the data set: Inhibition of PDGFRalpha (unknown origin) using poly (Glu, Tyr)4:1 as substrate by ELISA. The procedure, abridged: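 ELISA on wells precoated with 2.5 µg/well poly(Glu,Tyr) 4:1. Reaction buffer was 50 mM HEPES pH 7.4, 20 mM MgCl2, 0.1 mM Na3VO4, 1 mM DTT, with 10 µM ATP; the reaction was started by adding kinase and run 1 h at 37 °C. Phosphotyrosine detected with PY99 and HRP anti-mouse IgG, o-phenylenediamine development, read at 490 nm.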

Data set [5] deals with DNA. Nature of the data set: Binding affinity to calf thymus DNA assessed as intercalation at 20 uM after 2 hrs by circular dichroism spectrophotometry. The class given is nucleic-acid assay. The conditions noted are these: Bos taurus. The method, boiled down: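 Calf thymus DNA (100 µM) was incubated with compound (20 µM) in Tris-HCl buffer for 2 h at 25 °C. CD spectra were then analysed over 230–300 nm.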
On the technique in general: Circular dichroism is widely used to follow secondary structure.

Data set [6] can be described thus: Solubility of the compound in PBS buffer at PH 7.4 after 24 hrs by UV-Visible spectrophotometry. The class given is physicochemical.
Data set [7] can be described thus: Cytotoxicity against human LO2 cells after 72 hrs by sulforhodamine B assay. The class given is cell-based. The conditions noted are these: L02, 72 h. The method, boiled down: (§1)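 Cells seeded and cultured overnight, then treated with increasing compound concentrations for 72 h. Fixed with 10% TCA, stained with sulforhodamine B, dye dissolved in 10 mM Tris-HCl, read at 515 nm. Inhibition taken relative to untreated control. IC50 by the Logit method; triplicate experiments.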
(In general: Sulforhodamine B stains cellular protein and so reports cell mass.)

Data set [8] can be described thus: Cytotoxicity against human GES-1 cells after 72 hrs by sulforhodamine B assay. The class given is cell-based. The conditions noted are these: GES1, 72 h. The procedure, abridged:
as §1

Another data set has as its system A549. Nature of the data set: Cytotoxicity against human A549 cells after 72 hrs by sulforhodamine B assay. The class given is functional, cell-based. The conditions noted are these: A549, 72 h. The method, boiled down:
as §1

The subject of a further data set is HL-60. The experiment in a line: Cytotoxicity against human HL60 cells after 72 hrs by MTT assay. The class given is functional, cell-based. The conditions noted are these: HL-60, 72 h. The method, boiled down: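 HL60 cells were treated with increasing compound concentrations for 72 h. MTT was then added for 4 h. Cells were lysed overnight at 37 °C in 10% SDS–5% isobutanol–12 mM HCl and read at 570 nm. Inhibition taken relative to control. IC50 by the Logit method; triplicate experiments.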

The next data set has as its system MDA-MB-231. Nature of the data set: Cytotoxicity against human MDA-MB-231 cells after 72 hrs by sulforhodamine B assay. The class given is functional, cell-based. The settings on record: MDA-MB-231, 72 h. The procedure, abridged:
as §1

The target of data set [9] is DNA topoisomerase 2-alpha (Homo sapiens) (UniProt P11388). Nature of the data set: Inhibition of human topoisomerase 2 alpha-mediated decatenation of kinetoplast DNA at 100 uM after 30 mins by agarose gel electrophoresis in presence of ATP relative to control. The method, boiled down:
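ATP-dependent decatenation of 0.1 µg kinetoplast DNA by 1 unit of human topo IIα. Incubated 30 min at 37 °C in 50 mM Tris-HCl pH 8.0, 150 mM NaCl, 10 mM MgCl2, 2 mM ATP, 0.5 mM DTT. Gel images quantified by densitometry.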

For data set [10], the system named is DNA. The experiment in a line: Binding affinity to calf thymus DNA assessed as intercalation at 10 uM after 1 hr by fluorescence spectrophotometry. The settings on record: Bos taurus. The class given is nucleic-acid assay. The procedure, abridged: (§2)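 Fluorescence spectra were recorded at 25 °C. Compound was present at 10 µM with calf thymus DNA at 0–80 µM, in 20 mM Tris-HCl (pH 7.5) containing 1% DMSO.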

Data set [11] deals with DNA. The experiment in a line: Binding affinity to calf thymus DNA assessed as intercalation after 1 hr by fluorescence spectrophotometric analysis. The class given is nucleic-acid assay. The conditions noted are these: Bos taurus. The method, boiled down: as §2

Chain of Platelet-derived growth factor receptor alpha (P16234 whole entry): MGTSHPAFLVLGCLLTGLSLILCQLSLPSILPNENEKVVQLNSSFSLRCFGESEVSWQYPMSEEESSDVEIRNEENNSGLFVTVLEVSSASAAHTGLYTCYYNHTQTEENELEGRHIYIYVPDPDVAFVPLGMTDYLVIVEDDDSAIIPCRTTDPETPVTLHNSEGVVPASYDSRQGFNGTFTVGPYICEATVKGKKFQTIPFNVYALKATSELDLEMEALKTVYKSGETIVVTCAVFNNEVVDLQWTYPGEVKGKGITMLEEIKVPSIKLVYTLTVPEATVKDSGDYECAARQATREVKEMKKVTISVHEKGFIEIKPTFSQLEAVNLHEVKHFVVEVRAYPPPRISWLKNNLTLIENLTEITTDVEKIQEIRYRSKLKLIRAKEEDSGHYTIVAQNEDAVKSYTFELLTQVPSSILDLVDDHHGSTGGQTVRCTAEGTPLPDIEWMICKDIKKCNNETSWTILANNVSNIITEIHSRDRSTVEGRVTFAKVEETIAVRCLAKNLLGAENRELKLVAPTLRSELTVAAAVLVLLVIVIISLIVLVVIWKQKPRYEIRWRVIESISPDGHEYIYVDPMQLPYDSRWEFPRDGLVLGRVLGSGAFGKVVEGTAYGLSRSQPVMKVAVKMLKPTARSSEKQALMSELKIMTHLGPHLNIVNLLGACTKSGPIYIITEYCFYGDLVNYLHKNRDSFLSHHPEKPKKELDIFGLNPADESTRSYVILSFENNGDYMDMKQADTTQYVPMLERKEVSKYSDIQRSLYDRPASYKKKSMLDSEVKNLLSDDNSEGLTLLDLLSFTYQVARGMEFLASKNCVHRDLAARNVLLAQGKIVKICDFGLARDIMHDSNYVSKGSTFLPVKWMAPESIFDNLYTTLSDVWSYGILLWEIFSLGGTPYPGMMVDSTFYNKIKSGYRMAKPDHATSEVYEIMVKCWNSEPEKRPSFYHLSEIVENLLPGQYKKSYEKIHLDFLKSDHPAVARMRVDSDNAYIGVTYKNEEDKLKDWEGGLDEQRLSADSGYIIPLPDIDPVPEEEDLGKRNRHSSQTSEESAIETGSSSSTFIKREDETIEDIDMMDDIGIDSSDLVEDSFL
Chain of Vascular endothelial growth factor receptor 2 (P35968 whole entry): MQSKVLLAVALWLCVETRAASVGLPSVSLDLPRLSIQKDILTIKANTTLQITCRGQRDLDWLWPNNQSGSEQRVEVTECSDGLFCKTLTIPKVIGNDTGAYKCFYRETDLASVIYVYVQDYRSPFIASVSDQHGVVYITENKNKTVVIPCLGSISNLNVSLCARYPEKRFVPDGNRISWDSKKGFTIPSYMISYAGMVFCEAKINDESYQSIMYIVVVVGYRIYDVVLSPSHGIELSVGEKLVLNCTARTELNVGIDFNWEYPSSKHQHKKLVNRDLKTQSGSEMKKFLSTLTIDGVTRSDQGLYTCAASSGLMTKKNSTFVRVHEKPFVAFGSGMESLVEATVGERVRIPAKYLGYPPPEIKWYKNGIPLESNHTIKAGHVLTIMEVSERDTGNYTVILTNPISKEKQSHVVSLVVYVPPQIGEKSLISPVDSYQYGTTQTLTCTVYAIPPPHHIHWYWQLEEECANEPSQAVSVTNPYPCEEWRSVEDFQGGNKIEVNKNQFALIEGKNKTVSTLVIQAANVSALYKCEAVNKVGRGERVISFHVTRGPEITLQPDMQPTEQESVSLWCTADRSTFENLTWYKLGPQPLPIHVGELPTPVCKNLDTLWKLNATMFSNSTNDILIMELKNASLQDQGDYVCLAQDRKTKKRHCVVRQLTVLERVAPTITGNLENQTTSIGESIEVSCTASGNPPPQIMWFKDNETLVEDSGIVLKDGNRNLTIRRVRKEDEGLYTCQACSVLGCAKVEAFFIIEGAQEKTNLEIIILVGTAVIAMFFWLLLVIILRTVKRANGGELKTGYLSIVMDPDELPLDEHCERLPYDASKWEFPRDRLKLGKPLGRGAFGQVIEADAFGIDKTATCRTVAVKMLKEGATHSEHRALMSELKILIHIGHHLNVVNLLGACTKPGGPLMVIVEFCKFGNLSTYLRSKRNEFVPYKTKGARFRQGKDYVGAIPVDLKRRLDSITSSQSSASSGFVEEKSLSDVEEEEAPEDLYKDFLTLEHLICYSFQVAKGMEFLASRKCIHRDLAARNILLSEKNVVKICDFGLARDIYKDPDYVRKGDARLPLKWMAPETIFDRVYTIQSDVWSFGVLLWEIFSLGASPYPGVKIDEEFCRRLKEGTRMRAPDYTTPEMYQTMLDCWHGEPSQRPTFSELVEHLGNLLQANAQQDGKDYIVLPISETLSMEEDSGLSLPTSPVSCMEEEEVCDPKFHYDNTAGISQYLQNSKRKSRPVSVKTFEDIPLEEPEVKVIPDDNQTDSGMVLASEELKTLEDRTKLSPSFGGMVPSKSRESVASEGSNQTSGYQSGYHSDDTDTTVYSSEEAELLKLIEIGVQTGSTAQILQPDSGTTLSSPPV
Chain of DNA topoisomerase 2-alpha (Homo sapiens) (P11388 whole entry): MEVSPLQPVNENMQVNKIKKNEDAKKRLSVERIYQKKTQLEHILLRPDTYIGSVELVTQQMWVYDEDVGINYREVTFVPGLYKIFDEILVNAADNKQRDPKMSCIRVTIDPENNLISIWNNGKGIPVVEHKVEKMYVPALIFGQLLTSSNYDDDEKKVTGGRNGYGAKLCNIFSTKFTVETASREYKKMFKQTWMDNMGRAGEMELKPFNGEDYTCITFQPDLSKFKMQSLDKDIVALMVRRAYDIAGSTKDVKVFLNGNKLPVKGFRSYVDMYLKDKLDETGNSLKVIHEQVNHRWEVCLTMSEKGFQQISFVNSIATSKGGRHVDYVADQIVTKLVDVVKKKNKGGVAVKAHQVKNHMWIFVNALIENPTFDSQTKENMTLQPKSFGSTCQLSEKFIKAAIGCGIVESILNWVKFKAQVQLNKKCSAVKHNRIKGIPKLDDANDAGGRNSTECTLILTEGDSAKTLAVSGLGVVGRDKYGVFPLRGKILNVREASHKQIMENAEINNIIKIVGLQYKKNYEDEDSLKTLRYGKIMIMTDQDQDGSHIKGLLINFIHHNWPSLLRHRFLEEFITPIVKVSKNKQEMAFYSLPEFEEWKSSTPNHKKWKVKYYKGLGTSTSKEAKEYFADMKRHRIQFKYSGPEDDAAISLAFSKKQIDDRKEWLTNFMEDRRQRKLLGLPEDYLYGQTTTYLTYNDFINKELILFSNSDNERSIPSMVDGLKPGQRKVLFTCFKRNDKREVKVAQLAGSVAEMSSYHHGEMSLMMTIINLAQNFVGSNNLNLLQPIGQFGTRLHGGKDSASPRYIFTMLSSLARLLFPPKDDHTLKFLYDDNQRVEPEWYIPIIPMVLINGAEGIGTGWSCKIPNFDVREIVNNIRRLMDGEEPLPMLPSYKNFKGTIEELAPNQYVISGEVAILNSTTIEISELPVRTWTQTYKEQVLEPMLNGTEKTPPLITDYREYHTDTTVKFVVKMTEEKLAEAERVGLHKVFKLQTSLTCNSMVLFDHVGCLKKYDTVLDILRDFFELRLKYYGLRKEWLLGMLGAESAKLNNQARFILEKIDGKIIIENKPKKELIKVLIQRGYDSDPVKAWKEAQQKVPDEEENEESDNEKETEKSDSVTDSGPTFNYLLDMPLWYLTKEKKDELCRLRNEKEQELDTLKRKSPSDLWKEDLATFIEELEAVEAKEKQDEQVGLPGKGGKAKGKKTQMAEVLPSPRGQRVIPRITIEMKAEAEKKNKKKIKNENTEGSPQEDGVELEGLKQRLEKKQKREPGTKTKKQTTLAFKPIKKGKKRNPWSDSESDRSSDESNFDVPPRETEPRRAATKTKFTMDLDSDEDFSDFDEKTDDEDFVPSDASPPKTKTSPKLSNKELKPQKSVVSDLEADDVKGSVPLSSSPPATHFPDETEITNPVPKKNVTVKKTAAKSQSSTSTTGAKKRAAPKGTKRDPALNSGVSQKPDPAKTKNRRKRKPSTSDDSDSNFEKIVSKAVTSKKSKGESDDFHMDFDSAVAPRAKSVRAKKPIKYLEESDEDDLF
Chain of Platelet-derived growth factor receptor beta (P09619 whole entry): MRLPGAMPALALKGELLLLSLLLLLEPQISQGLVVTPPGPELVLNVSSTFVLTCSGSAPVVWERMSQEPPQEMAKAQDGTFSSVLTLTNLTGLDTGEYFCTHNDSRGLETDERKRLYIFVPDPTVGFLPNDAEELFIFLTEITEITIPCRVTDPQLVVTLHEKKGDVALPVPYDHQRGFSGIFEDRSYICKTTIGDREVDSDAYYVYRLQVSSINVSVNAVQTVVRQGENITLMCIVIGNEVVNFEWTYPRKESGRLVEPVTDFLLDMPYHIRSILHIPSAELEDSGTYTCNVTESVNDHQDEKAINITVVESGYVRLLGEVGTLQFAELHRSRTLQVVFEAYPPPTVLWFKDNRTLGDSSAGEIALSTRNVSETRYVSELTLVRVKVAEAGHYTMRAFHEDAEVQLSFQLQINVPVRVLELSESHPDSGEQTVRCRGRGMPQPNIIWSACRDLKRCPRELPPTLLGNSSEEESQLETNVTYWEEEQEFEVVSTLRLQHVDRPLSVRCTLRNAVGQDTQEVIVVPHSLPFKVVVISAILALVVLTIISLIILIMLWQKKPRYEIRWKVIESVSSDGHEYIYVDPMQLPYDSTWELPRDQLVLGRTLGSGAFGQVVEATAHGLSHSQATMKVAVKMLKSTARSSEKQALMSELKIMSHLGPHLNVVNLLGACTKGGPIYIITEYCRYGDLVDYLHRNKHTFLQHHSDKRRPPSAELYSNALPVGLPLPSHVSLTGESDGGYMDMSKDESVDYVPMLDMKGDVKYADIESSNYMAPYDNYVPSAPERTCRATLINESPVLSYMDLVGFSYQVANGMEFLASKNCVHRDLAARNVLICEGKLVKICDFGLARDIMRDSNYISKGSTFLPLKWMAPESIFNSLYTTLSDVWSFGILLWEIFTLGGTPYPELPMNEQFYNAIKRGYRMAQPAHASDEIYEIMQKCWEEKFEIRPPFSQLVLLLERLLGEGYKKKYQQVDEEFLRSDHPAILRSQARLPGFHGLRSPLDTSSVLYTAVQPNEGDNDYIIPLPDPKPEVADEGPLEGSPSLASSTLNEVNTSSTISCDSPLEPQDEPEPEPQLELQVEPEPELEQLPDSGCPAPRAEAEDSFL

As to `CCCCCCN1C(=O)c2cccc3c(NCCNCCN(C)C)ccc(c23)C1=O`, the IC50 (commonly the point on the concentration scale where inhibition reaches its midpoint) in data set [1] was greater than 100 µM; in data set [2], greater than 100 µM; in [3], greater than 100 µM; in [4], greater than 100 µM; in data set [7] it was greater than 50 µM; in [8] it was 46 µM. For the same molecule, the IC50 in the data set on A549 was found to be 9.8 µM; with HL-60 it was 1500 nM; with MDA-MB-231, 6.1 µM. The result in the data set with DNA [5] was inactive. In addition, in data set [6], the concentration in solution (solubility at 24 h) came to 430 µM (≈ 177 µg/mL). Also, in data set [9], the inhibition (usually the change of the read-out against control, counted positive when it falls) was determined as 94.3%.

Regarding `CCCCCCCCCCCCN1C(=O)c2cccc3c(NCCNCCN(C)C)ccc(c23)C1=O`, the IC50 was 28.8 µM in data set [1]; greater than 50 µM in [2]; 27.6 µM in [3]; 26.2 µM in data set [4]; greater than 50 µM in data set [7]; greater than 50 µM in [8]. Besides, the IC50 in the data set with A549 was 19.1 µM; with HL-60 it was 1800 nM; in the data set with MDA-MB-231, 6.6 µM. For the same molecule, the result in the data set on DNA [5] was inactive. Further, in [6], the concentration in solution (solubility at 24 h) came to 63 µM (≈ 31.2 µg/mL). Besides, the inhibition in data set [9] came out at 96.6%.

With `CN(C)CCNCCNc1ccc2c3c(cccc13)C(=O)N(C)C2=O`, the IC50 was greater than 100 µM in data set [1]; greater than 100 µM in data set [2]; greater than 100 µM in data set [3]; greater than 100 µM in data set [4]; 13.6 µM in data set [7]; greater than 50 µM in [8]. In addition, the IC50 with A549 was determined as 24.5 µM; in the data set with HL-60, 7800 nM; in the data set on MDA-MB-231 it was 7.9 µM. The outcome in the data set with DNA [10] and in the data set on DNA [5] was inactive. Further, the concentration in solution in data set [6] (solubility at 24 h) was 78400 µM (≈ 26700 µg/mL). In addition, in the data set on DNA [11], the Kb was found to be 1.3 ×10⁵ /M. The inhibition in [9] is 97.1%.

For the molecule `CN(C)CCN1C(=O)c2cccc3cc(N)cc(c23)C1=O` [AMONAFIDE], the outcome with DNA [10] was inactive. Moreover, in the data set on DNA [11], the Kb worked out at 2.1 ×10⁵ /M. Moreover, the IC50 in [7] worked out at 13.8 µM; in data set [8], 21.6 µM; in the data set with A549, 3.2 µM; with HL-60 it was 900 nM; with MDA-MB-231, 4.4 µM. Moreover, the inhibition in [9] was 97.5%.
